# Screening results: PubChem, Sanford-Burnham Center for Chemical Genomics
# UPR CHOP act: apoptotic UPR (CHOP) activation; CHO-CHOP luciferase reporter, luminescence; percent of tunicamycin response over DMSO baseline; AID 449763; 330,000 compounds, 0.34% hits; activation, % at 10 µM;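 active = at 10 µM dose, activation of 40% or more, normalized to positive control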;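 note: 100% = tunicamycin at 10 µg/mL and 0% = DMSO alone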
#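 System: CHO CHOP reporter cells. Amount: 500 cells per well. Buffer or medium: F12 medium, 10% FBS. Compound dosing: one dose, 10 µM in 0.5% DMSO. Incubation: 6 h compound exposure at 37 °C after overnight seeding. Technique: Steady-Glo luciferase luminescence. Benchmarks: tunicamycin and DMSO controls.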
# TIM10 inh: inhibits growth of TIM10 yeast strain | inhibition, % at 10 µM | S. cerevisiae TIM10 strain growth, BacTiter-Glo luminescence, 24 h | 330,000 compounds, 1.4% hits | AID 463195;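 active = inhibition of 40% or more at the single tested concentration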;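 note: wild-type TIM10 isogenic control strain grown at permissive 25 °C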
# tim10-1 inh: inhibits growth of tim10-1 mutant yeast; S. cerevisiae tim10-1 ts strain growth, BacTiter-Glo, 24 h; 330,000 compounds, 2.2% hits; inhibition, % at 20 µM;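 active = inhibition of at least 40%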;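 note: mutant grown at 25 °C; 0% = DMSO wells with yeast and 100% = wells holding no yeast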
# tim23-1 inh: growth inhibitors of tim23-1 mutant yeast; AID 463212; inhibition, % at 20 µM; 330,000 compounds, 1.3% hits; S. cerevisiae tim23-1 growth, BacTiter-Glo luminescence, 24 h;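 active = growth inhibition of the mutant yeast at or above 50%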;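 note: temperature-sensitive mutant grown at 25 °C; plate controls were DMSO-treated mutant yeast for no effect and medium wells lacking yeast for full effect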
# UPR XBP1 act: activators of adaptive arm of unfolded protein response (XBP1); CHO-XBP1 luciferase reporter, IRE1-XBP1 UPR activation, luminescence; percent of tunicamycin response, DMSO as zero; activation, % at 20 µM; 330,000 compounds, 0.33% hits; AID 463104;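 active = versus positive control, 20 µM dose yields 30% or more activation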;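 note: 100% = tunicamycin at 10 µg/mL and 0% = DMSO only wells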
#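 incubation = overnight seeding at 37 °C, 6 h compound treatment at 37 °C | assay system = CHO-XBP1 cells stably carrying IRE1-XBP1-driven luciferase reporter | input = 1000 cells per well | detection = luciferase luminescence | dosing = single point, 20 µM final compound, 1% DMSO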
# tim23-1 confirm: confirmation of tim23-1 mutant yeast growth inhibitors. S. cerevisiae tim23-1 growth, BacTiter-Glo luminescence, 24 h. shares compounds with tim23-1 inh. inhibition, % at 20 µM. 4,400 compounds, 83% hits;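 active = inhibition above about 39% in either of two replicate wells at 20 µM, limit read from the data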;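 note: temperature-sensitive tim23-1 mutant grown at 25 °C; 0% = DMSO wells with yeast and 100% = medium wells without yeast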
# * hit, by the source's call; . = no result given. Hits are enriched below; roughly 3.9% of the tested compounds scored in any of these assays.
SMILES,UPR CHOP act,TIM10 inh,tim10-1 inh,tim23-1 inh,UPR XBP1 act,tim23-1 confirm
Cc1ccc(C(OCC(O)CN2CCCCC2)c2ccccc2)cc1 (centres undefined),1.1,-11.9,8.3,3.5,-5.0,.
O=C(N/N=C/c1c[nH]c2ccccc12)c1sc2ccccc2c1Cl,4.5,25.5,-23.8,39.2,1.4,.
C(=C\c1ccccc1)/C=N/Nc1nc2ccccc2[nH]1,-0.6,19.0,14.9,50.5*,11.0,48.0*
CC(C)NC(=S)N1CCCN(c2ncccc2[N+](=O)[O-])CC1,0.7,6.8,-3.6,0.0,-1.2,.
Cc1nn(C)c(C)c1S(=O)(=O)NC1CCCc2ccccc21 (centres undefined),-2.1,-1.7,19.5,8.8,-1.9,.
O=C(C1=C(O)C(=O)N(c2ncccn2)C1c1ccc(Cl)c(Cl)c1)c1ccco1 (centres undefined),6.4,20.0,13.9,58.4*,6.3,40.7*
Cc1ccc(-c2csc(NC(=O)c3ccccc3Cl)c2C(=O)O)cc1,2.7,16.3,18.8,63.8*,5.0,-23.9
CCC1CCc2sc(C(=O)N(C)CC(=O)Nc3cccc(OC)c3)cc2C1 (centres undefined),1.6,11.9,18.7,51.1*,-2.8,41.0*
Cc1ccc(S(=O)(=O)N2CCN(C(=O)c3ccccc3Cc3ccccc3)CC2)c(C)c1,1.6,28.9,27.9,38.4,-10.1,.
O=C(NC(=S)Nc1cccc(O)c1)C1CCCCC1,3.5,35.2,27.5,50.8*,1.4,42.4*
COC(=O)n1c(=O)oc2cc(S(=O)(=O)N3CCOCC3)ccc21,-1.5,-2.6,-0.9,16.1,1.6,.
CC(=O)C1=C(c2ccccc2)OC(N)=C(C#N)C1c1ccccc1F (centres undefined),-0.7,31.4,34.5,40.3,-3.8,.
CC(C)CC(=O)Nc1ccccc1N1CCN(C(=O)c2ccccc2)CC1,-0.9,4.0,13.4,76.3*,-1.7,7.2
COc1cccc(CNC(=O)C2CCC(=O)N(CC3CCCCC3)C2)c1OC (centres undefined),-1.1,-5.6,1.1,3.5,-3.9,.
O=C(CSCC(=O)N1CCN(c2ccccc2)CC1)Nc1nc(-c2ccc(Cl)s2)cs1,18.2,6.9,6.7,9.0,-1.5,.
O=C1C(NS(=O)(=O)c2cccs2)=C(N2CCN(Cc3ccccc3)CC2)C(=O)c2ccccc21,3.2,22.0,24.0,52.7*,0.5,32.1
c1ccc2c3c([nH]c2c1)-c1[nH]ncc1CC3,3.8,2.6,12.8,60.7*,2.2,37.8
O=C(Nc1ccc(-c2cn3c(n2)SCC3)cc1)c1ccco1,4.2,15.6,10.5,50.6*,1.2,44.0*
CCCc1[nH]nc2c1C(c1ccccc1OC)C(C#N)=C(N)O2 (centres undefined),3.5,4.8,13.5,11.0,0.1,.
COc1ccc(NC(=S)NCc2ccco2)cc1,2.5,-3.2,-10.0,5.9,0.3,.
CCc1cc2c(=O)nc3n(c2s1)Cc1ccccc1/C3=C(/O)c1cccc([N+](=O)[O-])c1,3.0,27.9,29.6,41.7,1.6,.
O=C(NC(=S)Nc1ccccc1Br)C1CCCCC1,1.9,38.7,26.9,56.2*,2.3,37.8
COc1ccc(NC(=S)N2CCCCCC2)cc1OC,-0.3,-10.1,-9.1,-3.7,-0.2,.
CSC(SC)=C(C#N)C(=O)c1ccccc1,38.6,10.3,37.0,80.2*,-8.3,84.6*
O=C(Nc1ccccc1N1CCOCC1)c1ccco1,0.2,10.9,-4.7,-1.5,-2.6,.
SMILES,UPR CHOP act,TIM10 inh,tim10-1 inh,tim23-1 inh,UPR XBP1 act,tim23-1 confirm
CCOC(=O)c1cc(-c2ccc(/C=N\n3cnnc3)o2)ccc1Cl,0.0,16.7,15.4,18.0,3.0,.
Cn1c(=NC(=O)C(C)(C)C)sc2cccc(F)c21,3.2,-10.5,1.7,18.7,2.4,.
COc1ccc(C(=O)/C=C/c2cn(CN3CCN(C)CC3)c3ccccc23)cc1,2.9,24.9,34.2,35.6,3.2,.
CNC[C@H]1Oc2c(NS(=O)(=O)c3ccccc3)cccc2C(=O)N([C@H](C)CO)C[C@@H]1C,2.9,-5.0,0.2,0.7,-0.2,.
Cc1ccc(S(=O)(=O)N2CCOC2CNC(=O)C(=O)NCc2ccc(Cl)cc2)cc1 (centres undefined),1.9,-1.2,-2.8,0.9,-4.0,.
COc1ccc2[nH]c3c(=O)n(/N=C/[C@H]4C(C)C=C(C)CC4C)c(=O)[nH]c3c2c1 (some centres undefined),1.9,18.1,-12.1,9.3,0.7,.
Cc1cccc(NC(=O)c2ccc([N+](=O)[O-])cc2Cl)n1,0.4,9.7,9.6,14.3,-0.5,.
Cn1c2ccccc2c(=O)c2c(=O)n(C3CCCCC3)c(-c3ccco3)nc21,-2.6,-7.0,28.2,50.8*,3.3,49.2*
CC(C)[C@H](NC(=O)[C@@H]1CSC2c3ccccc3C(=O)N21)C(=O)N1CCCCC1 (some centres undefined),-0.9,5.0,-0.3,-3.5,-2.5,.
CCCc1ccc(C#N)c(SC2CC(=O)N(c3ccc(OC)cc3)C2=O)n1 (centres undefined),-0.1,10.2,5.6,9.6,-4.1,.
O=C(Nc1nnc(Cc2ccccc2)s1)c1cccs1,3.1,0.2,3.3,10.3,-0.6,.
O=C1NC(c2cccc(Br)c2)=N/C1=C\c1ccco1,4.0,30.9,26.3,56.0*,3.7,35.5
O=C(COc1ccccc1)N/N=C/c1ccc([N+](=O)[O-])o1,10.4,30.8,39.0,53.7*,8.1,75.2*
COc1cccc(NC(=O)c2ccccc2)c1,5.4,29.5,12.3,56.9*,3.3,63.7*
NC(=O)c1c(NC(=O)c2ccccc2F)sc2c1CCCC2,3.6,21.8,28.7,54.2*,1.1,49.0*
O=[N+]([O-])c1cccc(S(=O)(=O)Nc2ccc(S(=O)(=O)Nc3nccs3)cc2)c1,1.2,-2.1,-5.6,8.9,-2.7,.
Cc1ccc(Sc2ccc(N)cc2C#N)cc1,-2.3,10.8,34.9,58.1*,-0.3,37.1
O=C(NC(=S)Nc1ccc2c(c1)OCCO2)c1ccccc1,1.6,32.9,22.7,54.2*,-1.6,44.4*
CN(C(=O)Cn1nc(Cl)ccc1=O)C1CCCN(Cc2ccccc2F)C1 (centres undefined),2.3,15.2,3.4,15.5,-0.6,.
Cc1ccc(C2=Nc3ccccc3N=C(C(Cl)Cl)C2)cc1,-3.6,33.9,-2.9,51.7*,-6.2,49.4*
CC(=O)Nc1ccc(S(=O)(=O)NC(CSc2ccc(C(=O)O)cc2[N+](=O)[O-])C(=O)O)cc1 (centres undefined),0.3,12.2,-2.2,-4.4,-2.5,.
COc1ccccc1NC(=S)NC(=O)CC(C)C,4.3,25.3,28.1,51.4*,3.0,27.1
Nc1ncnc2c1ncn2[C@@H]1O[C@H](CO)C[C@@H]1O,-1.5,-1.5,36.8,55.9*,-7.7,58.7*
CCN(CC)c1nc(N)nc(N(c2ccccc2)c2ccccc2)n1,0.6,4.1,36.3,56.8*,2.4,50.0*
